Source: article PMC6474823 (Molecular cell, 2019)

What was measured:
Src^3D V284C = Src^3D V284C (Homo sapiens, UniProt P12931, V284C); assay: Inhibitor IC50 determination, fluorescent SFK peptide kinase assay; assay type: biochemical; details: 1 mM ATP
Outline: (§1)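 Kinase concentrations were set in the linear range by prior titration: Src3D WT or V284C at 7.5 nM, Hck3D WT or V284C at 5 nM. Kinase was incubated 30 min with test compound (30 μM top, 3-fold serial dilutions, 10 points) and 1 mM ATP in HEPES pH 7.5 buffer with MgCl2, EGTA, BSA, vanadate and BME. Then 20 μM pyrene-labelled SFK peptide was added for 2 h. Fluorescence was read at ex 344/em 405 nm, in triplicate.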

Hck^3D WT = Hck^3D WT (Homo sapiens, UniProt P08631); assay: as above; assay type: biochemical; details: 1 mM ATP
Hck^3D WT, sequence (P08631 81-526): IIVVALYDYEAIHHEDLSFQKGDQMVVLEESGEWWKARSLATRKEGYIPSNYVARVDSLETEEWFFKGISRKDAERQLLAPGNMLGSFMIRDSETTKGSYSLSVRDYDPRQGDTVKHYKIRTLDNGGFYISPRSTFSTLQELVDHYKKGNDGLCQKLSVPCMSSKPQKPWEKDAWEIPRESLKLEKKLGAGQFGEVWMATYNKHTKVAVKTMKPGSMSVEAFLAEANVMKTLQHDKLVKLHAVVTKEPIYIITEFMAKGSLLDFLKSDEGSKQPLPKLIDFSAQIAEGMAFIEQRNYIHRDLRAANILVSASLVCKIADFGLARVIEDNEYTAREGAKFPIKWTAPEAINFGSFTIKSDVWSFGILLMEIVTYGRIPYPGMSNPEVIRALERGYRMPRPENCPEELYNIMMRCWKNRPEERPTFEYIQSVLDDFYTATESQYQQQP
Outline: as §1

Src^3D WT = Src^3D WT (Homo sapiens, UniProt P12931); assay: as above; assay type: biochemical; details: 1 mM ATP
Outline: as §1

[1] = test system: kinases in lysates of HEK293T cells expressing Hck^FLAG V284C; assay: Kinobead kinome profiling of CystIMATIK probes; assay type: binding, human; details: 10 μM probe vs DMSO, ~220 kinases enriched
[2] = test system: Src^GFP V284C-expressing SYFs; assay: Membrane blebbing microscopy; assay type: cell-based, murine; details: for membrane blebbing: 15 min treatment, 3 μM 2 or 10 μM 3 (1, 3 or 10 μM 3 for dose dependence)
Outline: (§2)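 SYF cells were seeded on glass slides at 2×10^4 and transfected 24 h later with turbofectin (3:1 μL:μg DNA). At 24 h post-transfection, cells were exposed to test compound for 15 min; where indicated, 10 μM ROCK inhibitor was given for 2 h beforehand. Cells were PBS-washed, fixed in 4% paraformaldehyde for 15 min, and stained with NucBlue and Alexa647-wheat-germ agglutinin for 15 min. The fraction of cells showing blebs was scored.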

Src^FLAG V284C = Src^FLAG V284C (Homo sapiens, UniProt P12931, V284C); assay: SH3 domain pulldown assay with inhibitor-treated cells; assay type: cell-based; details: HEK293 cells treated with 10 μM probe for 2 h; immobilized SH3 domain ligand
Outline: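 HEK293T cells expressing SrcFLAG V284C were treated with 10 μM test compound for 2 h. They were then PBS-washed and lysed for 20 min on ice in modified RIPA (pH 7.8, 1% IGEPAL, protease/phosphatase inhibitors, 10 μM compound). Lysates were cleared at 17,000x g, 4 °C, then incubated with SNAP-immobilized SH3 ligand resin, rotating at room temperature for 1 h. Retained Src was quantified by anti-FLAG blotting, n=3.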

[3] = test system: Src^GFP G2A/V284C-expressing SYFs; assay: Membrane blebbing microscopy; assay type: cell-based, murine; details: 10 μM 3, 15 min; non-myristoylatable Src
Outline: as §2

[4] = test system: SYFs expressing Src^GFP WT; assay: Membrane blebbing microscopy; assay type: cell-based, murine; details: 10 μM 3, 15 min; Src^GFP WT resistant to probes
[5] = test system: Fyn^myr V284C-expressing SYFs; assay: Membrane blebbing microscopy; assay type: cell-based, murine; details: 10 μM 3, 15 min
Outline: as §2

Src^FL K445C = Src^FL K445C (Homo sapiens, UniProt P12931, K445C); assay: Isotope-coded maleimide labeling and mass spectrometry; details: 5 μM inhibitor
Outline: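 Purified SrcFL K445C was diluted to 800 nM in HEPES pH 7.6 buffer with 5% glycerol and 0.02% DDM. It was incubated with 5 μM test compound at 25 °C for 30 min, then labelled with 1 mM heavy or light N-ethyl maleimide at 25 °C for 30 min. The reaction was quenched with 10 mM DTT. Heavy and light reactions were mixed, and protein was precipitated with deoxycholate/TCA on ice before mass spectrometry.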

Compound: COCCn1c(/C=C(/C#N)C(=O)NC(C)C)c(-c2ccc(Cl)cc2)c2c(N)ncnc21 [compound 1, (E)- & (Z)-3-(4-Amino-5-(4-chlorophenyl)-7-(2-methoxyethyl)-7H-pyrrolo[2,3-d]pyrimidin-6-yl)-2-cyano-N-isopropylacrylamide]
- inhibition of Src V284C (IC50, Figure 4C) (Src^3D V284C): potently inhibited
- inhibition of WT Hck (IC50, Figure 4C) (Hck^3D WT): insensitive
- inhibition of WT Src (IC50, Figure 4C) (Src^3D WT): insensitive
- kinases depleted from Kinobead matrix (selectivity) [1]: Hck^FLAG V284C was the only kinase among the ~220 enriched that was depleted

Compound: COCCn1c(/C=C(/C#N)C(=O)NC(C)C)c(-c2ccc(Oc3ccccc3)cc2)c2c(N)ncnc21 [compound 2, (E)- & (Z)-3-(4-Amino-7-(2-methoxyethyl)-5-(4-phenoxyphenyl)-7H-pyrrolo[2,3-d]pyrimidin-6-yl)-2-cyano-N-isopropylacrylamide]
- membrane blebbing after pre-treatment with 2 prior to addition of 3 ([2]; 3 μM 2 for 15 min, then 10 μM 3 for 15 min): levels of blebbing comparable to cells treated with DMSO or 2 alone
- membrane blebbing [2]: minimally affected
- inhibition of Src V284C (IC50, Figure 4C) (Src^3D V284C): potently inhibited
- inhibition of WT Hck (IC50, Figure 4C) (Hck^3D WT): minimal inhibition
- inhibition of WT Src (IC50, Figure 4C) (Src^3D WT): minimal inhibition
- kinases depleted from Kinobead matrix (selectivity) [1]: Hck^FLAG V284C was the only kinase among the ~220 enriched that was depleted
- SH3 domain accessibility (retained Src in SH3 pulldown) (Src^FLAG V284C): minimal pulldown

Compound: CNC(=O)C(C#N)=Cc1c(C#Cc2cc(NC(=O)c3cccc(C(F)(F)F)c3)ccc2C)c2cncnc2n1CCOC [compound 3, (E)- and (Z)-N-(3-((6-(2-cyano-3-(methylamino)-3-oxoprop-1-en-1-yl)-7-(2-methoxyethyl)-7H-pyrrolo[2,3-d]pyrimidin-5-yl)ethynyl)-4-methylphenyl)-3-(trifluoromethyl)benzamide]
- membrane blebbing [2]: induction of blebbing
- inhibition of Src V284C (IC50, Figure 4C) (Src^3D V284C): potently inhibited
- membrane blebbing [3]: did not produce blebbing
- inhibition of WT Hck (IC50, Figure 4C) (Hck^3D WT): minimal inhibition
- membrane blebbing [4]: did not significantly increase membrane blebs
- inhibition of WT Src (IC50, Figure 4C) (Src^3D WT): minimal inhibition
- SH3 domain accessibility (retained Src in SH3 pulldown) (Src^FLAG V284C): greatly increased
- membrane blebbing [5]: marked increase in blebbing

Compound: Cc1ccc(NC(=O)c2cccc(C(F)(F)F)c2)cc1C#Cc1nn(C2CCCC2)c2ncnc(N)c12 [compound 6, N-(3-((4-amino-1-cyclopentyl-1H-pyrazolo[3,4-d]pyrimidin-3-yl)ethynyl)-4-methylphenyl)-3-(trifluoromethyl)benzamide]
- maleimide labeling of control cysteine residue, 6 complex vs 5 complex (Src^FL K445C; control peptide): no change in labeling
- K445C maleimide labeling, open (6) compared to closed (5) conformation (Src^FL K445C; αF peptide, ratio 6 complex vs 5 complex): ~ 5 fold
